Key:
L929 cells = assay: Cellular uptake of NR-loaded micelles; format: cell-based
Method in brief: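 L929 cells (CD44-negative) grown 24 h in DMEM with 10% FBS, then medium replaced with free fluorescent marker NR or micelles loaded with NR at 0.2% drug loading. Incubated at 37 °C for 1, 4 and 8 h, washed thrice with PBS, and viewed by fluorescent inverted microscope. For flow cytometry at 1 and 4 h, cells were PBS-washed, trypsinised, resuspended in PBS, and read at 560/620 nm.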

B16F10 cells = assay: Cellular uptake of NR-loaded micelles; format: cell-based; conditions: B16F10, flow cytometry, 1 h and 4 h

CCN(CC)c1ccc2nc3c4ccccc4c(=O)cc-3oc2c1 [free NR, nile red]
Fluorescence intensity of NR (cellular uptake) (L929 cells; L929 (CD44-negative), fluorescent inverted microscope): highest
Fluorescence intensity of NR (cellular uptake) (L929 cells; L929, flow cytometry, 1 h and 4 h): highest
Intracellular NR concentrations, order (B16F10 cells): HA-SS-ATRA21/NR micelles > HA-ATRA20/NR micelles > free NR > HA-SS-ATRA21/NR micelles treated with free-HA
